The source of these data is ChEMBL document CHEMBL1133660, “A potential melanoma tracer: synthesis, radiolabeling, and biodistribution in mice of a new nitridotechnetium bis(aminothiol) derivative pharmacomodulated by a N-(diethylaminoethyl)benzamide” (J Med Chem, 2000).

Series [1] in a line: Tumor / liver ratio observed after 3 hours of injection. It is filed as ADME, tissue-based.
For series [2], the species on record is Mus musculus. Nature of the series: Tissue biodistribution of the syn isomer in the B16 murine melanoma tumor in mice at 24 hours. Particulars: in vivo. It is filed as ADME, organism-based. A digest of the protocol: (§1)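 Male C57BL/6 J1 co mice given 5 × 10^5 viable B16 melanoma cells subcutaneously; tumors palpable after 10 days. 0.74 MBq 99mTc-labeled complex injected iv via tail vein. n = 3 per time point; sacrifice by exsanguination at 5 min, 15 min, 1, 3, 6 and 24 h. Tissues weighed and γ-counted; results as % injected dose/gram of tissue.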

Series [3] in a line: Tumor / liver ratio observed after 24 hours of injection. Format: ADME, tissue-based.
For series [4], the species on record is Mus musculus. Nature of the series: Tissue biodistribution of the syn isomer in the B16 murine melanoma tumor in mice at 3 hours. Format: ADME, organism-based. As to conditions: in vivo. A digest of the protocol:
as §1

Series [5] can be described thus: Tumor / liver ratio observed after 6 hours of injection. Format: ADME.
For series [6], the species on record is Mus musculus. As to the kind of experiment: Tissue biodistribution of the syn isomer in the B16 murine melanoma tumor in mice at 6 hours. It is filed as ADME, organism-based. Particulars: in vivo. The method, boiled down:
as §1

Series [7] is filed under the species Mus musculus. Nature of the series: Tissue biodistribution of the syn isomer in the B16 murine melanoma tumor in mice at 1 hour. Format: ADME, organism-based. As to conditions: in vivo. The method, boiled down: as §1
Series [8] in a line: Tumor / liver ratio observed after 1 hour of injection. Format: ADME, tissue-based.
The nature of series [9]: (§2) Partition coefficient (logP). Format: physicochemical. As to conditions: octanol/water. A digest of the protocol:
(§3)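 Partition between octanol and pH 7.4 Tris buffer, reported as log P.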

A short description of series [10]: as §2. As to conditions: octanol/water. It is filed as physicochemical. A digest of the protocol:
as §3
This is another data set of the same source.

As to “(TcN-BAT)nitridotechnetium complex of bis(aminoethanethiol)”, the Tumor/liver ratio came to 0.1 in series [1], 0.06 in series [3], 0.1 in [5] and 0.18 in [8]. In addition, the ID/g is reported as 0.04% in [2], 0.2% in [4], 0.11% in series [6] and 0.75% in [7].

Usually logP stands for the decadic logarithm of the partition coefficient of the neutral form, usually between octanol and water. A higher logP goes with a more lipophilic compound. Consider `CCN(CC)CCNC(=O)c1ccc(COCC(CNCC(C)(C)S)NCC(C)(C)S)cc1` (stereo not drawn), for which the figures for the logP in series [9] and in [10] were -0.45 and -0.3, respectively.

Regarding `CCN(CC)CCNC(=O)c1ccc([125I])cc1`, the Tumor/liver ratio is 1.05 in [1], 4.94 in [3], 3.71 in [5] and 1.12 in series [8]. Moreover, the ID/g was 0.79% in series [2], 3.85% in [4], 3.53% in series [6] and 6.75% in series [7].
